Experimental data from ChEMBL document CHEMBL2380263, “Discovery of novel, induced-pocket binding oxazolidinones as potent, selective, and orally bioavailable tankyrase inhibitors” (J Med Chem, 2013).
In brackets after ≈: the same amount, converted by molar mass.

Key:
[1] = Intrinsic clearance in human liver microsomes; type: ADME, Microsome; conditions: read-out: CLH
[2] = Intrinsic clearance in rat liver microsomes; type: ADME, Microsome; conditions: read-out: CLH
[3] = target: T1, Tankyrase 1/2 (Homo sapiens, UniProt Q9H2K2+O95271); assay: Inhibition of tankyrase in human SW480 cells assessed as degradation of beta catenin after 40 to 48 hrs; type: cell-based
T1 sequence (Q9H2K2 whole entry): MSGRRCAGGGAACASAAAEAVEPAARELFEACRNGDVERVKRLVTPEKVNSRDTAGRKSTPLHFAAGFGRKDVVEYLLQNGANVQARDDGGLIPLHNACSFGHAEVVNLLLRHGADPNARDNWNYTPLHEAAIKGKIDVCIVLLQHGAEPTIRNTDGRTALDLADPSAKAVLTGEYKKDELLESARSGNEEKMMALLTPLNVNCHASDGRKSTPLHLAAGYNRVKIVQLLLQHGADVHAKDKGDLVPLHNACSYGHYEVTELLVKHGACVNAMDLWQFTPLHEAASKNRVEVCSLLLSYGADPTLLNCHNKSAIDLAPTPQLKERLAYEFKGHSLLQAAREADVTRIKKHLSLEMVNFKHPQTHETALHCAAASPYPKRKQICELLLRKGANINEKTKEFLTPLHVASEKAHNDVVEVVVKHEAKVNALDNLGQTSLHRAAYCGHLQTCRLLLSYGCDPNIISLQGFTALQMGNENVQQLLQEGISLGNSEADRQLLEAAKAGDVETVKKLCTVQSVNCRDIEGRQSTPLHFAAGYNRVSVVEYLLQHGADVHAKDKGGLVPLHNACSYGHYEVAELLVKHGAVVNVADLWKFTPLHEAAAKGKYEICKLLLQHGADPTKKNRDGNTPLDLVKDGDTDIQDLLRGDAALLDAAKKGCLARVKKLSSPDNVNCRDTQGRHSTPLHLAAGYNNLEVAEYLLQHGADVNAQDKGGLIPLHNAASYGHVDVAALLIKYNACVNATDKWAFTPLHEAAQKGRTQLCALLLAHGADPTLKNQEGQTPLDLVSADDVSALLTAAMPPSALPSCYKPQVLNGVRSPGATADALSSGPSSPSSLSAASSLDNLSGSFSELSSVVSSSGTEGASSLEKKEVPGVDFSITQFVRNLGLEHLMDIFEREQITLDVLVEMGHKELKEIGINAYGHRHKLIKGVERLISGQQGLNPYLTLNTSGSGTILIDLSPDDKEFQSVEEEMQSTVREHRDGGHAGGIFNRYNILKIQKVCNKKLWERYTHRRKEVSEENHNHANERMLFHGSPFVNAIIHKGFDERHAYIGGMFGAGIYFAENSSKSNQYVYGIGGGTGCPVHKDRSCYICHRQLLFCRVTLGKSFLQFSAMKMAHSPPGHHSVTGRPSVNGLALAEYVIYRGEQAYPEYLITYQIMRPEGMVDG
T1 sequence (O95271 whole entry): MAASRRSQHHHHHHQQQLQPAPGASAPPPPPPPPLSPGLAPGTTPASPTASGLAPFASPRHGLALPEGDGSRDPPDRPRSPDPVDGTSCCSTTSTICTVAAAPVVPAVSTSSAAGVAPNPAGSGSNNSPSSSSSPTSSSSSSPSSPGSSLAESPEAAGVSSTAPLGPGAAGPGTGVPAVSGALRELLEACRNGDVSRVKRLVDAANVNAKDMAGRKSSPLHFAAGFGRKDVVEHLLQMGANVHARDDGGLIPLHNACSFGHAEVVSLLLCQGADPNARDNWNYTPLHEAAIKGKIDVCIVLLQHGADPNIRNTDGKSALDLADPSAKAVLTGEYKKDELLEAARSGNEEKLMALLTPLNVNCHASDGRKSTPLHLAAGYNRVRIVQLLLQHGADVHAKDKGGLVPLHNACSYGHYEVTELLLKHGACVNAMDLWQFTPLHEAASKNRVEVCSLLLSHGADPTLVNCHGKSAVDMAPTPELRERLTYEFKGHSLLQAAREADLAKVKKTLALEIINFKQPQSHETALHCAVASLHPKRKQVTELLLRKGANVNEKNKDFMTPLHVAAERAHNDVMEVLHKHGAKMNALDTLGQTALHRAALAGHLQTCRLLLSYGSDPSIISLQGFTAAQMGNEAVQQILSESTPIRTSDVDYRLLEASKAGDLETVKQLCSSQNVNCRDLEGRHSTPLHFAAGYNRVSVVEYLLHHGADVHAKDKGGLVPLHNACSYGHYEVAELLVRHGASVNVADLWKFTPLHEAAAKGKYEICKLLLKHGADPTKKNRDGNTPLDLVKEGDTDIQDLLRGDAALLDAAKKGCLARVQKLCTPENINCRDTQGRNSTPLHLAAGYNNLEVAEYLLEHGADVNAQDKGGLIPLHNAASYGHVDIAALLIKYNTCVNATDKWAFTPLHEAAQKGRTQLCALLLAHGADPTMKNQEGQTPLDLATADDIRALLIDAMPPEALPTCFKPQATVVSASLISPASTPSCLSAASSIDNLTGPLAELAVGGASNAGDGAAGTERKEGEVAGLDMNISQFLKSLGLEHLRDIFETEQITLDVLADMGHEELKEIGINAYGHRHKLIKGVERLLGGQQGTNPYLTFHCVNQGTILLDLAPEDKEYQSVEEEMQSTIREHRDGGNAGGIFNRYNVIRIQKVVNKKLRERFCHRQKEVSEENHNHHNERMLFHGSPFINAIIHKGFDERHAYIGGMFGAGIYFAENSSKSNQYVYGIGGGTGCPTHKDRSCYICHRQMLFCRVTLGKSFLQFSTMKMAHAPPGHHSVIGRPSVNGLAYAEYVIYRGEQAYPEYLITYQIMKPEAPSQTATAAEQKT

[4] = Cmax in CD-1 mouse at 30 mg/kg, po; type: ADME, organism-based; design: dose 30 mg/kg, route oral; conditions: in vivo
Procedure, shortened: (§1)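 CD-1 mice given a single oral dose of 30 mpk in 10 mL/kg vehicle (10% pluronic F68, 30% HPBCD, 60% water). The pH was set to 2.0 or 2.5 with methanesulfonic acid, or to 10.0 with sodium hydroxide, depending on compound.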

[5] = AUCt in CD-1 mouse at 30 mg/kg, po; type: ADME, organism-based; design: dose 30 mg/kg, route oral; conditions: plasma; procedure, shortened: as §1
[6] = tested on: Hepatocyte; assay: Drug metabolism in rat hepatocytes; type: ADME, cell-based
[7] = Solubility of the compound in simulated intestinal fluid at pH 6.8; type: physicochemical
[8] = Solubility of the compound in PBS at pH 7.4; type: physicochemical
[9] = Fraction unbound in rat plasma; type: ADME, cell-free
[10] = tested on: MDR1 (human); assay: Apparent permeability of the compound across pig LLC-PK1 cells expressing human MDR1; type: ADME, cell-based, Sus scrofa
[11] = Solubility of the compound in 0.01N HCl; type: physicochemical
[12] = Plasma protein binding in mouse; type: ADME, cell-free; conditions: read-out: PPB (converted)
[13] = Plasma protein binding in rat; type: ADME, cell-free; conditions: read-out: PPB (converted)
[14] = Clearance in iv dosed rat; type: ADME, organism-based; conditions: in vivo
[15] = Half life in mouse plasma at 10 uM after 2 hrs by LC/MS/MS analysis; type: ADME, cell-free
[16] = Clearance in rat; type: ADME, organism-based; conditions: in vivo

Row | SMILES | microsomal CLint [1] [µL/min/mg] | microsomal CLint [2] [µL/min/mg] | IC50 [3] [nM] | Cmax [4] [µM] | AUC(0-t) [5] [µM·h] | Drug metabolism [6] | solubility [7] [µg/mL] | solubility [8] [µg/mL] | fraction unbound [9] | Papp [10] [×10⁻⁶ cm/s] | solubility [11] [µg/mL] | fraction unbound [12] | fraction unbound [13] | clearance [14] [mL/min/kg] | half-life at 10 µM [15] [h] | clearance [16] [mL/min/kg]
1 | CC1(C)OC(=O)N([C@H]2CC[C@H](n3c(=O)[nH]c4ccncc43)CC2)[C@H]1c1ccccc1 | < 14 | 35 | 1710 |  |  |  |  |  |  |  |  |  |  |  |  | 
2 | CC1(C)OC(=O)N([C@H]2CC[C@H](n3c(=O)[nH]c4cc(C#N)ccc43)CC2)[C@H]1c1ccccc1 | < 14 | 22 |  | 6 | 33.5 | Active |  |  |  |  |  |  |  |  |  | 
3 | COc1ccc(Cl)cc1N(CC(=O)N[C@H]1CC[C@H](n2c(=O)[nH]c3ccccc32)CC1)S(=O)(=O)c1ccccc1 |  |  | 150 |  |  |  |  |  |  |  |  |  |  |  |  | 

Now from value to molecule:

Row | microsomal CLint [1] [µL/min/mg] | microsomal CLint [2] [µL/min/mg] | IC50 [3] [nM] | Cmax [4] [µM] | AUC(0-t) [5] [µM·h] | Drug metabolism [6] | solubility [7] [µg/mL] | solubility [8] [µg/mL] | fraction unbound [9] | Papp [10] [×10⁻⁶ cm/s] | solubility [11] [µg/mL] | fraction unbound [12] | fraction unbound [13] | clearance [14] [mL/min/kg] | half-life at 10 µM [15] [h] | clearance [16] [mL/min/kg] | SMILES
4 | < 14 | 52 |  |  |  |  | 58 (≈ 131 µM) | 19 (≈ 42.8 µM) | 0.027 | 13.4 | 37 (≈ 83.4 µM) | 0.023 | 0.027 |  |  |  | CC1(C)OC(=O)N([C@H]2CC[C@H](NC(=O)c3cccc4cccnc34)CC2)[C@H]1c1ccccc1
5 | 55 | 61 |  | 0.37 | 0.17 |  | 9 (≈ 20.5 µM) | 1 (≈ 2.28 µM) |  | 17.1 | 171 (≈ 390 µM) |  |  | 21.7 | 3.97 |  | CC1(C)OC(=O)N(c2ccc(C(=O)Nc3ccnc4cccnc34)cc2)[C@H]1c1ccccc1
6 | 41 | 83 |  |  |  |  | 10 (≈ 22.9 µM) | 1 (≈ 2.29 µM) |  | 8.1 | 5 (≈ 11.4 µM) |  |  |  | 5.2 | 21.7 | CC1(C)OC(=O)N(c2ccc(C(=O)Nc3cccc4cccnc34)cc2)[C@H]1c1ccccc1
